These results are taken from ChEMBL document CHEMBL1147083, “High-throughput synergy screening identifies microbial metabolites as combination agents for the treatment of fungal infections” (Proc Natl Acad Sci U S A, 2007).

For data set [1], the system named is Candida parapsilosis. The data set can be described thus: Antifungal activity against Candida parapsilosis infected cyclophosphamide-immunocompromized Crl:CD1(ICR) mouse assessed as fungal density in kidney at 0.5 mg/kg, po for 5 days measured on day 12. The format is functional. The procedure, abridged:
(§1)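 Female specific-pathogen-free ICR (Crl:CD-1) mice, ≈20–22 g, made neutropenic with cyclophosphamide 100 mg/kg i.p. once daily for 3 days. On day 3, infected i.p. with 1 × 10^4 C. parapsilosis ATCC 22019 blastospores. Oral gavage dosing began 6 h postinfection, then once daily for 5 days; placebo was 0.1 ml saline. Left kidney or lungs homogenized in 0.9% saline and plated on Sabouraud dextrose agar, 48 h at 35°C. Result is log10 cfu/g (n = 5).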

The subject of data set [2] is Candida parapsilosis. The data set can be described thus: Antifungal activity against Candida parapsilosis infected cyclophosphamide-immunocompromized Crl:CD1(ICR) mouse assessed as fungal density in brain at 0.5 mg/kg, po for 5 days measured on day 12. The format is functional.
Data set [3] relates to Candida parapsilosis. As to the kind of experiment: Antifungal activity against Candida parapsilosis infected cyclophosphamide-immunocompromized Crl:CD1(ICR) mouse assessed as fungal density in lung at 0.5 mg/kg, po for 5 days measured on day 12. The format is functional. The procedure, abridged: as §1
For data set [4], the system named is Candida parapsilosis. The data set can be described thus: Antifungal activity against Candida parapsilosis infected cyclophosphamide-immunocompromized Crl:CD1(ICR) mouse assessed as survival at 0.5 mg/kg, po for 5 days. It counts as functional. The procedure, abridged:
(§2)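 Female ICR (Crl:CD-1) mice on cyclophosphamide 100 mg/kg i.p. daily for 3 days, then infected i.p. on day 3 with 1 × 10^4 C. parapsilosis ATCC 22019 blastospores. Oral gavage dosing started 6 h postinfection and continued once daily for 5 days, with saline placebo. Mice observed thrice daily for […]. Moribund animals were killed and counted as dying the next day. Mean survival time compared to controls by one-way ANOVA and Kaplan–Meier.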

Data set [5] relates to Candida parapsilosis. The data set can be described thus: Antifungal activity against Candida parapsilosis infected cyclophosphamide-immunocompromized Crl:CD1(ICR) mouse assessed as survival at 0.5 mg/kg, po for 5 days in presence of beauvericin. It counts as functional. The procedure, abridged:
as §2

Data set [6] relates to Candida parapsilosis. The data set can be described thus: Antifungal activity against Candida parapsilosis infected cyclophosphamide-immunocompromized Crl:CD1(ICR) mouse assessed as fungal density in kidney at 10 mg/kg, po for 5 days measured on day 12. The format is functional. Put shortly: as §1
Data set [7] has as its system Candida parapsilosis. As to the kind of experiment: Antifungal activity against Candida parapsilosis infected cyclophosphamide-immunocompromized Crl:CD1(ICR) mouse assessed as fungal density in kidney at 50 mg/kg, po for 5 days measured on day 12. It counts as functional. The procedure, abridged: as §1
Data set [8] deals with Candida parapsilosis. As to the kind of experiment: Antifungal activity against Candida parapsilosis infected cyclophosphamide-immunocompromized Crl:CD1(ICR) mouse assessed as fungal density in lung at 10 mg/kg, po for 5 days measured on day 12. It counts as functional. The procedure, abridged:
as §1

Data set [9] relates to Candida parapsilosis. As to the kind of experiment: Antifungal activity against Candida parapsilosis infected cyclophosphamide-immunocompromized Crl:CD1(ICR) mouse assessed as fungal density in kidney at 0.5 mg/kg, po for 5 days measured on day 12 in presence beauvericin. The format is functional. Put shortly: as §1
Data set [10] relates to Candida parapsilosis. As to the kind of experiment: Antifungal activity against Candida parapsilosis infected cyclophosphamide-immunocompromized Crl:CD1(ICR) mouse assessed as survival at 50 mg/kg, po for 5 days. It counts as functional. Put shortly: as §2
The subject of data set [11] is Candida parapsilosis. As to the kind of experiment: Antifungal activity against Candida parapsilosis infected cyclophosphamide-immunocompromized Crl:CD1(ICR) mouse assessed as fungal density in lung at 0.5 mg/kg, po for 5 days measured on day 12 in presence beauvericin. The format is functional. Put shortly:
as §1

Data set [12] has as its system HepG2. As to the kind of experiment: Toxicity against human HepG2 cells at 100 ug/ml. The format is cell-based.
The test system of data set [13] is HepG2. As to the kind of experiment: Toxicity against human HepG2 cells at 6.25 ug/ml in presence of merine microbial F10104 extract. It counts as cell-based.
Data set [14] deals with HepG2. As to the kind of experiment: Toxicity against human HepG2 cells at 50 ug/ml. It counts as cell-based.
The test system of data set [15] is Candida parapsilosis. As to the kind of experiment: Antifungal activity against Candida parapsilosis infected cyclophosphamide-immunocompromized Crl:CD1(ICR) mouse assessed as survival at 10 mg/kg, po for 5 days. The format is functional. The procedure, abridged: as §2
Data set [16] deals with Candida parapsilosis. The data set can be described thus: Antifungal activity against Candida parapsilosis infected cyclophosphamide-immunocompromized Crl:CD1(ICR) mouse assessed as fungal density in lung at 50 mg/kg, po for 5 days measured on day 12. It counts as functional. Put shortly:
as §1

For the compound `CC(C)[C@@H]1OC(=O)[C@@H](Cc2ccccc2)N(C)C(=O)[C@H](C(C)C)OC(=O)[C@@H](Cc2ccccc2)N(C)C(=O)[C@H](C(C)C)OC(=O)[C@@H](Cc2ccccc2)N(C)C1=O` (single isomer, unassigned) [BEAUVERICIN], the Log10 cfu in the data set with Candida parapsilosis [1] worked out at 9.3; with Candida parapsilosis [2], 3.2; in the data set with Candida parapsilosis [3], 5.2. Moreover, the Survival in the data set on Candida parapsilosis [4] was 8.3 days.

With `CC(=O)N1CCN(c2ccc(OCC3COC(Cn4ccnc4)(c4ccc(Cl)cc4Cl)O3)cc2)CC1` (centres undefined) [KETOCONAZOLE], the Survival in the data set with Candida parapsilosis [5] was greater than 21 days; in the data set on Candida parapsilosis [10], 19.4 days; in the data set on Candida parapsilosis [15], 14.2 days; with Candida parapsilosis [4], 9.2 days. The Log10 cfu in the data set with Candida parapsilosis [6] is recorded as 7.6; in the data set on Candida parapsilosis [7], 5.5; with Candida parapsilosis [8], 3.5; with Candida parapsilosis [1], 8.4; in the data set with Candida parapsilosis [9], 1.3; in the data set on Candida parapsilosis [11], 1.2. For the same compound, the Log10 cfu in the data set on Candida parapsilosis [3] is on record as 4.8; in the data set on Candida parapsilosis [16], 2.6. Besides, the Activity entry with HepG2 [12] is “Toxic”; in the data set on HepG2 [13], “Non-toxic”; in the data set with HepG2 [14], “Toxic”.
